# M4 antag: CHRM4 antagonism in calcium assay; 360,000 compounds, 0.73% hits; inhibition, % at 3 µM; CHO-hM4 cells, ACh EC80, Fluo-8 calcium fluorescence; P08173;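 active = inhibition above its plate's cutoff, the mean inhibition of sample wells plus 3 SD, cut at about 27% in these data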
# Target sequence (P08173 whole entry, looked up): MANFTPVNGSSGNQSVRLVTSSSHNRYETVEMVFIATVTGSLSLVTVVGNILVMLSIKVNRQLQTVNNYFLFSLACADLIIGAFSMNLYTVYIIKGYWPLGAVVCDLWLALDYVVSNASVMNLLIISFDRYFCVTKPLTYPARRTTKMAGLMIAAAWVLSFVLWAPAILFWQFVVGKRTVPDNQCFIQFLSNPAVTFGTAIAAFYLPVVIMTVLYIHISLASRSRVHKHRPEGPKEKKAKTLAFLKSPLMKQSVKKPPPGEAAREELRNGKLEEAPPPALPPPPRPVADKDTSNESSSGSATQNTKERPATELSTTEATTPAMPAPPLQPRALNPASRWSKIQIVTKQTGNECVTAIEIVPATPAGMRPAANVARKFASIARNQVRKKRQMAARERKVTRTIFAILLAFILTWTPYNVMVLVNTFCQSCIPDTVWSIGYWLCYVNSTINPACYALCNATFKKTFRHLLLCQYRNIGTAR
# M5 ag: CHRM5 agonism in calcium assay; activation, % at 3 µM; AID 624037; 360,000 compounds, 0.19% hits; CHO-K1 hM5 cells, Fluo-8 calcium fluorescence; 0% DMSO wells, 100% maximal acetylcholine response; P08912;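 active = activation above the run's mean over test compounds plus 3 SD, cut at about 23% in these data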;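 note: signal is peak over basal fluorescence ratio across the kinetic read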
# M4 ag: CHRM4 agonism in calcium assay | P08173 | CHO-K1 hM4/Gqi5, Fluo-8 calcium fluorescence; vehicle 0%, full acetylcholine response 100% | activation, % at 3 µM | 360,000 compounds, 0.14% hits;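 active = activation above the run mean over all test wells plus 3 SD, cut at about 32% in these data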;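 note: peak over basal fluorescence ratio per well then scaled between controls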
# M5 antag: antagonists of human muscarinic M5 receptor (CHRM5). CHO-hM5 cells, Fluo-8 calcium fluorescence, ACh EC80. inhibition, % at 3 µM. 360,000 compounds, 0.59% hits. AID 624040;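 active = inhibition above a per-plate cutoff, the mean of that plate's test compounds plus 3 SD, cut at about 27% in these data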
# CHRM5 PAM: potentiates acetylcholine response at human M5 receptor | P08912 | AID 624038 | activation, % at 3 µM | CHO-K1 hM5, Fluo-8 calcium, ACh EC20 PAM; 0% = ACh EC20, 100% = ACh EC100 | 360,000 compounds, 0.3% hits;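 active = activation above the run cutoff, the mean activation of all test compounds plus 3 SD, cut at about 18% in these data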
#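 System: CHO-K1 hM5 cells. Reagent: acetylcholine, EC20 level. Compound dosing: single dose, 3 µM nominal final test concentration. Timing: Post-acetylcholine fluorescence recording 140 s. Detection: Fluo-8 calcium fluorescence. Read-out: % activation, ACh-normalized. Benchmarks: ACh EC20 and EC100 wells. Repeats: singlicate, one well per test compound.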
# CHRM4 PAM: positive allosteric modulators of human muscarinic M4 receptor. activation, % at 3 µM. CHO-K1 hM4/Gqi5, Fluo-8 calcium fluorescence, ACh EC20; 0% = ACh EC20, 100% = maximal ACh. AID 624126. 360,000 compounds, 0.4% hits;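 active = activation above its plate's cutoff, the mean activation of sample wells plus 3 SD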
# A number is an active result; 0 = inactive. In the library only some 1.8% were active in any assay of this set; here they are far more common.
SMILES,M4 antag,M5 ag,M4 ag,M5 antag,CHRM5 PAM,CHRM4 PAM
CCOC(=O)C[C@H]1c2ccccc2S(=O)(=O)N1Cc1cccc(C(F)(F)F)c1,0,0,0,0,0,0
COc1ccc(-c2csc(NC(=O)c3ccccc3NS(=O)(=O)c3ccc(F)c(F)c3)n2)cc1,0,0,0,42.3,0,0
OC1(C#CCCN2CCCCC2)c2ccccc2-c2ccccc21,55.5,0,0,90.4,0,0
COC(=O)CSc1nc2ccc(NC(=O)CSc3nnnn3Cc3ccccc3)cc2s1,27,0,0,0,0,0
O=c1cccc2n1Cc1cc3ccccc3nc1-2,0,0,0,0,0,25.9
COc1ccccc1-c1noc(CCC(=O)Nc2cccnc2)n1,0,0,0,0,0,0
Cc1ccccc1NC(=O)CSc1nnc(Cc2ccccc2)c(=O)n1N,0,0,0,0,0,0
O=C(Nc1cccc(C(=O)Nc2cccc(Br)c2)c1)c1ccccc1,0,0,0,30,0,0
CCNC(=O)C1(C)CCN1CCC(=O)c1ccc(C)cc1 (stereo not drawn),0,0,0,0,0,0
C=CCNC(=O)C1CCN(S(=O)(=O)c2ccc3ccccc3c2)CC1,0,0,0,0,0,0
O=C(COC(=O)c1ccc(Br)o1)Nc1ccc2c(c1)OCCO2,0,0,0,0,0,26
CCOC(=O)C1C(=O)C=C(c2ccc(C)cc2)CC1c1ccccc1 (stereo not drawn),0,0,0,0,0,0
O=C1CSC(=Nc2cccc(C(=O)O)c2)N1,0,0,0,0,0,14.7
Cc1ccc(CNC(=O)CCc2nc3ccccc3c(=O)[nH]2)cc1,0,0,0,0,36,0
COc1cccc(NC(=O)c2ccccc2Oc2ccccc2)c1,0,0,0,0,0,0
CCNC(=O)CC1C(=O)N(c2ccccc2)C(=O)N1CCC(C)C (stereo not drawn),0,0,0,0,0,25
O=C(c1ccccc1)N1N=C(c2ccccc2O)CC1c1ccccc1 (stereo not drawn),0,0,0,0,0,0
Cc1ccccc1S(=O)(=O)NC(=O)C1(C)CCN1C(=O)C/C=C/c1ccccc1 (stereo not drawn),85.0,0,0,0,0,0
C=CCn1c(SCC(=O)NCCC2=CCCCC2)nc2ccc(Cl)cc2c1=O,0,0,0,0,30,0
CCCCCCCCN1C(=O)[C@H](CC(=O)NCCCCc2ccccc2)C[C@@]2(C(=O)OCC)CCCC=C12,0,0,0,0,0,0
O=C1OCCOC2CCCc3oc(C4=CCCCC4)c1c32 (stereo not drawn),0,0,0,0,0,0
O=C1C(F)=CC(COC(c2ccccc2)(c2ccccc2)c2ccccc2)OC1n1cc(F)c(=O)[nH]c1=O (stereo not drawn),34,0,0,0,0,0
CCn1nc(C)c([N+](=O)[O-])c1C(=O)NNC(=O)c1ccc(Cl)cc1,0,0,0,0,19.5,0
Cc1cccc(C)c1NC(=O)C1(C)CSCC(=O)N1Cc1ccco1 (stereo not drawn),0,0,0,0,0,0
Brc1ccc(OCc2ccccc2)c(CNCc2ccncc2)c1,29.4,0,0,0,0,0
SMILES,M4 antag,M5 ag,M4 ag,M5 antag,CHRM5 PAM,CHRM4 PAM
CCCC(O)(CCN1CCOCC1)c1ccc(Br)cc1 (stereo not drawn),44,0,0,0,0,0
CCOC(=O)c1ccc(NC(=O)c2cccc(S(=O)(=O)N3CCOCC3)c2)cc1,38,0,0,0,0,0
O=C(O)C1CCN(C(=O)c2cccc3ccccc23)CC1,0,0,0,0,0,18
COc1ccc(C(=O)/C=C2/C(=O)Nc3ccccc32)cc1,0,0,0,0,0,0
CCN(CC)c1ccc2c(-c3ccc(S(=O)(=O)O)cc3S(=O)(=O)[O-])c3ccc(=[N+](CC)CC)cc-3oc2c1,0,0,78,0,0,0
c1ccc(CNc2nc(NCCc3ccncc3)c3sccc3n2)cc1,100,96,155,99,0,0
Cc1ccc(Oc2ccc(OCC(=O)Nc3ccncc3)cc2)cc1,0,0,0,34.2,0,0
Cc1cc(C)[n+]2[nH]c(N)c(N=Nc3ccccc3)c2n1,0,0,0,0,22,0
CC(C)CN(C(=O)C1COc2ccccc2O1)c1c(N)n(CC(C)C)c(=O)[nH]c1=O (stereo not drawn),0,0,0,0,0,0
CCNc1nc(NC(C)C)nc(N(C)C#N)n1,0,0,0,0,0,0
Cc1ccc(C2(C)NC(=O)N(CC(=O)Nc3cc(S(=O)(=O)N(C)C)ccc3C)C2=O)cc1 (stereo not drawn),0,0,0,0,0,0
Nc1ccn(C2CSC(CO)O2)c(=O)n1 (stereo not drawn),0,0,0,0,0,0
O=C(Nc1ccc(-c2n[nH]c(=S)o2)cc1)c1ccccc1Cl,0,0,0,0,0,0
COc1ccc(NC(=O)CN(C)C(=O)CCC2CCCC2)cc1,0,0,0,29.6,0,0
Nc1ncnc(Nc2ccc(F)c(Cl)c2)n1,0,0,0,0,0,12
CCN(CC)c1ccc(/C=C2/SC(=O)N(C(C)C)C2=O)o1,41,0,0,0,0,0
Cc1ccc(OCC(=O)NCCCNC(=O)c2ccco2)cc1,0,0,0,0,0,0
CCCC(c1nnnn1Cc1ccco1)N1CCN(C(=O)c2ccco2)CC1 (stereo not drawn),0,0,0,0,0,19.8
COc1ccc(C(=O)/C=C2/C(=O)Nc3ccccc32)cc1OC,0,0,0,0,0,0

# Screens: PubChem BioAssay, The Scripps Research Institute Molecular Screening Center
